Measured values from ChEMBL document CHEMBL4145675, “2-Phenylquinoline S. aureus NorA Efflux Pump Inhibitors: Evaluation of the Importance of Methoxy Group Introduction” (J Med Chem, 2018).

Target: T1, Multidrug export protein MepA (Staphylococcus aureus (strain NCTC 8325)) (UniProt Q2G140)
T1 sequence (whole entry): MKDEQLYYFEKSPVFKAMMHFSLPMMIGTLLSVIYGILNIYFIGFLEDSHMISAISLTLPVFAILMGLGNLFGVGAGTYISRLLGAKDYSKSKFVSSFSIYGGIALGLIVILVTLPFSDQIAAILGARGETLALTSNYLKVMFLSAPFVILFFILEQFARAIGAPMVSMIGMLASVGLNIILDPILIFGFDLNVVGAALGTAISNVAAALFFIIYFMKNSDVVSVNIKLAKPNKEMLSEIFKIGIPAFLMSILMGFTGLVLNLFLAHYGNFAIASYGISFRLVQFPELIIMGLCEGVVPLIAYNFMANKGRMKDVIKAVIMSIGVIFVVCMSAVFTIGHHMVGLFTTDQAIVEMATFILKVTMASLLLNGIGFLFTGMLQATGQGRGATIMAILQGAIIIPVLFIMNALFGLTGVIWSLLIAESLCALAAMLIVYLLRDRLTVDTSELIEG
Assay: Inhibition of MepA in Staphylococcus aureus SA-K2886 assessed as synergistic potentiation of EtBr-induced antimicrobial activity by measuring […] at 1.56 ug/ml by microdilution method based Checkerboard assay (reference value: 25 ug/ml)
Outline: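 Checkerboard combination of EtBr with compound, using broth microdilution MICs. SA-K2886 (norA-deleted, pALC2073-mepA) and SA-K2885 (norA-deleted, empty pALC2073) were run with 0.05 µg/mL tetracycline in all experiments to induce the xyl/tetO promoter.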

Question: With `CCCOc1ccc(-c2cc(OCCN3CCCCC3)c3cc(OC)ccc3n2)cc1` as the compound, how does the MIC read?
Answer: Its MIC is < 1.56 µg/mL.
